According to ChEMBL document CHEMBL4513216, “Probing the Open Global Health Chemical Diversity Library for Multistage-Active Starting Points for Next-Generation Antimalarials” (ACS Infect Dis, 2020):

Assay: Toxicity liver stage against HepG2, at 10uM
Assay type: cell-based
Parameters: test concentration 10 uM, cell line HepG2-A16-CD81EGFP
Conditions: human, HepG2-A16-CD81EGFP cells; read-out: INHIBITION
How it was run: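 Uninfected HepG2-A16-CD81EGFP cells, 3 × 10^3 per well, 1536-well, plated on prespotted compound at 10 μM final, parasite-free screening media added to match infected plates; puromycin 10 μM positive, DMSO 0.5% negative; run in parallel with 48 h PbLuc assay at 37 °C, 5% CO2; viability by CellTiter-Glo luminescence, normalized to controls.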

`O=C(CCn1cccc1)NCc1ccc(CN2CCCCCC2)o1` gave a cytotoxicity at 10 µM of -5.2%.

`CCOCCCNC(=O)C1(C)CCC(=O)N1c1ccccc1F` (stereo not given) gave a cytotoxicity at 10 µM of -4.42%.

Work on `CSc1ccc(C(=O)N2CC(=O)N(CC(C)(C)C)CC(O)C2)cc1` (stereo not given) yielded a cytotoxicity at 10 µM of 8.6%.

`Cn1nc(CNC(=O)C2CCN(S(C)(=O)=O)CC2)cc1C1CC1` gave a cytotoxicity at 10 µM of -2.87%.

`CSCc1cccc(S(=O)(=O)N2CCCCC2)c1` gave a cytotoxicity at 10 µM of 6.61%.

With `Cc1cc(N)n(-c2ccc3nnc(C)n3n2)n1` the cytotoxicity at 10 µM was 5.89%.

`COCCCNC(=O)c1cc(C(C)C)nc(N2CCCCCC2)n1` showed a cytotoxicity at 10 µM of 9.15%.

Molecule `CNC(=O)C1CN(C)CCN(C(=O)CCn2nnc3ccccc32)C1` (stereo not given) has a cytotoxicity at 10 µM of 2.71%.

For `CC(=O)NC(Cc1c[nH]c2cc(F)ccc12)C(=O)Nc1nonc1C` (stereo not given), the cytotoxicity at 10 µM was -9.93%.

Work on `CCOC(C)C(=O)NCc1cccc(CN2CCCCCC2)c1` (stereo not given) yielded a cytotoxicity at 10 µM of 15.5%.

With `COc1ccc2c(c1)CCCN(C(=O)NCC1CCCO1)C2` (stereo not given) the cytotoxicity at 10 µM was 1.06%.

For `CSc1ccsc1C(=O)NC(Cc1ccccc1)C(N)=O` (stereo not given), the cytotoxicity at 10 µM was -5.24%.

In the case of `COC(=O)CNC(=O)c1cccc(C(=O)N(C)c2ccccc2)c1`, the cytotoxicity at 10 µM is reported as 6.93%.

For `Cc1ccc(C(=O)N(C)Cc2ccc(Br)s2)c(=O)[nH]1`, the cytotoxicity at 10 µM was 5.02%.

With `CC(C)c1nc2c(n1C)CCN(CC(=O)NCc1ccccn1)C2` the cytotoxicity at 10 µM was -8.52%.

With `Cc1noc(C)c1CN(Cc1ccccc1)C(C)CN1CCOCC1` (stereo not given) the cytotoxicity at 10 µM was 7.97%.

For `CN1CCC(CNC(=O)c2ccc(O)nc2)c2ccccc21` (stereo not given), the cytotoxicity at 10 µM was 13.9%.

Work on `CS(=O)(=O)N1CCC(c2nnc3ccc(C(=O)NC4CCC4)cn23)C1` (stereo not given) yielded a cytotoxicity at 10 µM of 3.6%.

Work on `CN(C)Cc1csc(-c2nccn2Cc2ccc(C(=O)O)cc2)c1` yielded a cytotoxicity at 10 µM of -1.3%.

`Cc1cccc2c1nc(CCO)n2-c1ccc(C(=O)N2CCOCC2)o1` showed a cytotoxicity at 10 µM of 3.69%.

With `CCc1[nH]c2c(CNc3nccc(N)n3)cc(C)cc2c1C` the cytotoxicity at 10 µM was 3.4%.

For `O=C(O)[C@@H]1CN(Cc2ccc(-c3cc[nH]n3)s2)C[C@H]1C1CC1`, the cytotoxicity at 10 µM was 5.13%.

`Cc1ccc(C)c(C(=O)N2CCOC(CCN(C)C)C2)c1` (stereo not given) showed a cytotoxicity at 10 µM of -0.63%.

Molecule `COCC1(NC(=O)Nc2nc(C)ns2)CCCC1` has a cytotoxicity at 10 µM of 0.512%.

In the case of `O=C(NCc1cn2cccnc2n1)C1CC(=O)N(Cc2ccccn2)C1` (stereo not given), the cytotoxicity at 10 µM is reported as 2.69%.

In the case of `CN(CC1=CCCN(CCc2ccccn2)C1)C(=O)c1ccco1`, the cytotoxicity at 10 µM is reported as 1.7%.

For `CCn1cc(-c2cc(-c3cc(CC(=O)O)cs3)nc(N)c2C#N)c(C)n1`, the cytotoxicity at 10 µM was 1.16%.

In the case of `Cc1cc(C(=O)NCCC2CCN(C)CC2)ccc1N(C)S(C)(=O)=O`, the cytotoxicity at 10 µM is reported as 5.82%.

`CNc1cc(CNC(=O)c2ccccn2)nc(-c2ccncc2)n1` gave a cytotoxicity at 10 µM of -2.63%.

Molecule `O=C(c1cccs1)N1CCC(O)(CN2CCc3ccccc3C2)C1` (stereo not given) has a cytotoxicity at 10 µM of 1.49%.

`COc1cnc(C2(O)CCN(C(=O)c3ccncc3)CC2)c(OC)n1` showed a cytotoxicity at 10 µM of -4.38%.

With `CN(C)CC(=O)N1C[C@@H]2CC[C@H](Oc3ccccc3Cl)[C@@H]2C1` the cytotoxicity at 10 µM was 3.22%.

`c1cc(CN2CCCC2c2noc(C3CC3)n2)on1` (stereo not given) showed a cytotoxicity at 10 µM of -0.628%.

Molecule `CNS(=O)(=O)c1ccc(CNC(=O)c2cccc(C)n2)cc1` has a cytotoxicity at 10 µM of 7.17%.

Molecule `CC(C(=O)N1CCCCCC1)N1CCN(Cc2nccn2C)CC1` (stereo not given) has a cytotoxicity at 10 µM of -5.28%.

Molecule `Cn1cc(CCC(=O)N2CCCN(c3ncccc3C#N)CC2)cn1` has a cytotoxicity at 10 µM of 2.88%.

Work on `COc1nc(C)cc(C)c1CNC(=O)N(C)Cc1cnn(C)c1` yielded a cytotoxicity at 10 µM of -4.64%.

`OCCn1cc(CN2CCN(CCOc3ccccc3)CC2)cn1` gave a cytotoxicity at 10 µM of -8.43%.

In the case of `CCc1nccn1C1CCCN(C(=O)CCc2nccs2)C1` (stereo not given), the cytotoxicity at 10 µM is reported as -14.3%.

With `COc1ccccc1N1CCC(CNCc2cccc(O)c2)C1` (stereo not given) the cytotoxicity at 10 µM was -9.04%.

In the case of `O=C(COCc1ccccc1)N1CCCC(n2cncn2)C1` (stereo not given), the cytotoxicity at 10 µM is reported as -8.6%.

In the case of `CC(O)(CN1CCC2(CC1)OCCO2)c1cccc(C(F)(F)F)c1` (stereo not given), the cytotoxicity at 10 µM is reported as -9.21%.

Molecule `COCC(=O)NCc1cc(=O)n2c(n1)CN(CC1CCOC1)CCC2` (stereo not given) has a cytotoxicity at 10 µM of 1.47%.

Molecule `CS(=O)(=O)N[C@@H]1CN(C(=O)c2ccccn2)[C@@H]2CCCO[C@@H]21` has a cytotoxicity at 10 µM of 4.3%.

Molecule `CN(C)C(=O)NC1COC2(CCN(Cc3ccccc3)CC2)C1` (stereo not given) has a cytotoxicity at 10 µM of 4.14%.
